Usually viability stands for a read-out of living cells in per cent, often relative to untreated cells. As usually defined, the inhibition is the drop in the measured response relative to a control, in per cent.

The structures appear in SMILES notation. Activity calls are given as the source filed them. Rule as the data show it, unless noted: active = inhibition above about 30%; inactive = the rest.

A short description of assay [1]: Her2 expression decrease, cell viability multiplex – SKBR3 breast tumor cells, AlphaScreen, ATP viability, primary screen (AID 461;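 active = Her2 level under about 52% in both replicate screens, with viability over 70% of control, limit read from the data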;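 as to Her2 level: lower value means less Her2 protein in the cells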;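 as to viability: percent of carrier control wells set as 100% viability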). Particulars: SKBR3 Her2 protein level, 18-24 h, measured here: SKBR3 viability, ATP luminescence, at 10 µM. (In Alpha technology, singlet oxygen from a donor bead excites a nearby acceptor bead.)
Assay [2] concerns the target Receptor tyrosine-protein kinase erbB-2 (Homo sapiens) (UniProt P04626). The description is as above. Particulars: 18-24 h, at 10 µM, stronger effect = lower value.
Assay [3] can be described thus: reduced viability of SK-BR-3 breast cancer cells – cell-based, 24 h, human, pilot screen (AID 572;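 active = viability at or below 10% of carrier control in both of two separate runs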;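 also: compound exposure lasted between 18 and 24 h rather than exactly 24 h; 100% = carrier-treated control wells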). The following applies: SK-BR-3 viability, CellTiter-Glo luminescence, at 10 µM, stronger effect = lower value. A general note: In ATP-based viability assays light output follows the ATP content of the culture.
A short description of assay [4]: HUVEC growth inhibition – cell-based, human, primary screen (AID 575;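 active = viability at or below 30% in both replicate assays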;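 also: 100% = median of untreated cell wells with 0.1% DMSO on each plate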). The following applies: HUVEC proliferation, CellTiter-Glo luminescence, 72 h; at 10 µM; stronger effect = lower value. In outline:
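System: primary human umbilical vein endothelial cells; Quantity: 1250 endothelial cells in each well; Buffer or medium: supplemented EBM, 2% fetal bovine serum; Doses: one dose, 10 µM final, 0.1% DMSO; Incubation: 72 h compound incubation; Technique: ATP-based CellTiter-Glo luminescent read; Evaluation: percent of median DMSO-control luminescence; Controls: vehicle and MePR control wells.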

A short description of assay [5]: H69AR cell proliferation blockers – human, duplicate replicates, primary screen (AID 580;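 active = viability at or under a set limit in both replicates, limit being median viability minus 3 SD, cut at about 48% in these data, passing the limit was not always enough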;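 also: 100% = mean luminescence of untreated wells and 0% = no signal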). Particulars: H69AR lung tumor cells viability, ATP luminescence, 72 h; at 10 µM; stronger effect = lower value.
Assay [6] in a line: MRP1 drug-resistance reversers in H69AR cells – cell-based, doxorubicin co-treatment, pilot screen (AID 601;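 active = viability loss from added drug above about 55%, and viability with drug at most 40%, in both replicates, limit read from the data, passing the limit was not always enough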). The following applies: CellTiter-Glo, 72 h, at 10 µM; for differential viability (reversal): stronger effect = higher value.
Assay [7] can be described thus: yeast transport mutant growth inhibition pilot in 384-well plates, post-Golgi transport modulator project (AID 636; in the data active = inhibition above about 31%). Particulars: absorbance 615 nm, about 18 h, stronger effect = higher value.
The nature of assay [8]: growth suppression of yeast trafficking mutant, preliminary HTS, modulators of trafficking downstream of Golgi apparatus project, 1536-format plate, OD 615 nm (AID 637). Particulars: yeast transport mutant growth, absorbance 615 nm, 18 h; stronger effect = higher value.
Setting [9] is: H69AR cells + 2 uM doxorubicin, measured here: viability with 2 uM doxorubicin, stronger effect = lower value.
Setting [10] is: H69AR cells, compound alone cytotoxicity.

Chain of Receptor tyrosine-protein kinase erbB-2 (Homo sapiens) (P04626 whole entry, looked up): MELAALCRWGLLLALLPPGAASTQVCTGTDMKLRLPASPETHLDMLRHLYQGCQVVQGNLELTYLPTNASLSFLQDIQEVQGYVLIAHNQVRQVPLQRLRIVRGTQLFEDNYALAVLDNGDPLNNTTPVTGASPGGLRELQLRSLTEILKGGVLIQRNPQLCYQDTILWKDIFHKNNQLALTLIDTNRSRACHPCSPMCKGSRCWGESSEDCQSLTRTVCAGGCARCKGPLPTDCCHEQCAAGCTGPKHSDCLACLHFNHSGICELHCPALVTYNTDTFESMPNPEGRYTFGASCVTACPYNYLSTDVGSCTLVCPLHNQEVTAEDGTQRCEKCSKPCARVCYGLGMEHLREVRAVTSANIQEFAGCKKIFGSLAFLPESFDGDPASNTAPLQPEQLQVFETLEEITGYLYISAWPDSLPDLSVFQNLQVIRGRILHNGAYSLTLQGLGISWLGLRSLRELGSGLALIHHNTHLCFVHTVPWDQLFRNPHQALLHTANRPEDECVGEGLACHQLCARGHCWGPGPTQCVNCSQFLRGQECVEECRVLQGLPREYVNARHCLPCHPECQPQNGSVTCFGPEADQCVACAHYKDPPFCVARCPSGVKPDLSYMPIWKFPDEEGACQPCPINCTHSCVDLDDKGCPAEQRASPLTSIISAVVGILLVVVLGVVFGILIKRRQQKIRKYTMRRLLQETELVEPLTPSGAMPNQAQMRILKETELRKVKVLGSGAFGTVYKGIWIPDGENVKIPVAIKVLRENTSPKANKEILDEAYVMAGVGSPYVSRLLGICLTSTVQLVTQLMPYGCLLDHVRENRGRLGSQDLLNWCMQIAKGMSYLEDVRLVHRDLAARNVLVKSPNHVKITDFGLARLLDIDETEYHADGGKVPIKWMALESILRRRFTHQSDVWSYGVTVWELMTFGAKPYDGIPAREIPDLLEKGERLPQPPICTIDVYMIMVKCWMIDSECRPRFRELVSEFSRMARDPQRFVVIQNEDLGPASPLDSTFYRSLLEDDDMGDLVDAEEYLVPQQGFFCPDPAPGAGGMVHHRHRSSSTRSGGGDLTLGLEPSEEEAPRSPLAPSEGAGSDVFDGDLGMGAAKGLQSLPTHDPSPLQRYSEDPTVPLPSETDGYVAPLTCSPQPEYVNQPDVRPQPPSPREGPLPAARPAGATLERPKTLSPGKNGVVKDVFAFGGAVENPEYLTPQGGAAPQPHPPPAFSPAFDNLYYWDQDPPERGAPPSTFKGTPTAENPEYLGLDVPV

On to `Cn1cccc1-c1nc2ccc(NC(=O)c3ccco3)cc2[nH]1`, for which the viability in assay [1] is 114%; in assay [3], 114% (inactive); in assay [4], 120% (inactive); in assay [5] it was 77% (inactive); in assay [6] (setting [9]), 81.4%; in assay [6] (setting [10]), 77%. In addition, the Her2 level in assay [2] was 93% (inactive). For the same molecule, the differential viability (reversal) in assay [6] (H69AR cells + 2 uM doxorubicin) is -4.33% (inactive). The inhibition was -2.76% (inactive) in assay [7] and -3.65% (inactive) in assay [8].

Regarding `CCOC(=O)c1sc(NC(=O)CSc2nnnn2-c2ccccc2)c(C(=O)OCC)c1C`, the viability was 80% in assay [1]; 80% (inactive) in assay [3]; 36.6% (inactive) in assay [4]; 65.7% (inactive) in assay [5]; 46.1% in assay [6] (setting [9]); 65.7% in assay [6] (setting [10]). In addition, in assay [2], the Her2 level is 85% (inactive). The differential viability (reversal) in assay [6] (H69AR cells + 2 uM doxorubicin) is 19.6% (inactive). Further, the inhibition in assay [7] is 4.68% (inactive); in assay [8] it was -6.83% (inactive).

As for `COc1ccc(C(=O)CSc2nc(C)cc(=O)[nH]2)cc1`, the viability is 99.5% in assay [1]; 99.5% (inactive) in assay [3]; 99.7% (inactive) in assay [4]; 101% (inactive) in assay [5]; 91.4% in assay [6] (setting [9]); 101% in assay [6] (setting [10]). Further, the Her2 level in assay [2] was 87.5% (inactive). The differential viability (reversal) in assay [6] (H69AR cells + 2 uM doxorubicin) is 10% (inactive). Further, the inhibition was -3.2% (inactive) in assay [7] and 2.1% (inactive) in assay [8].

Take `COC(=O)c1oc2ccc(OC)cc2c1N`: the viability is 107% in assay [1]; 107% (inactive) in assay [3]; 82.4% (inactive) in assay [4]; 100% (inactive) in assay [5]; 86.2% in assay [6] (setting [9]); 100% in assay [6] (setting [10]). Moreover, the Her2 level in assay [2] is 88% (inactive). For the same molecule, the differential viability (reversal) in assay [6] (H69AR cells + 2 uM doxorubicin) is 13.9% (inactive). The inhibition in assay [7] was -2.53% (inactive); in assay [8], -4.84% (inactive).

In the case of `CCOc1cc(NC(=O)c2ccco2)c(OCC)cc1NC(=O)COc1ccccc1C`, the viability in assay [1] was 67%; in assay [3], 67% (inactive); in assay [4] it was 60.9% (inactive); in assay [5], 7.87% (active); in assay [6] (setting [9]), 12.4%; in assay [6] (setting [10]), 7.87%. Also, the Her2 level in assay [2] is 77.5% (inactive). The differential viability (reversal) in assay [6] (H69AR cells + 2 uM doxorubicin) is -4.53% (inactive). Besides, the inhibition is -5.6% (inactive) in assay [7] and -6.19% (inactive) in assay [8].

Turning to `CC1Cc2ccccc2N1C(=O)CSc1nc2ccccc2n1CC(=O)N1CCOCC1` (stereo not given), the viability in assay [1] is 97%; in assay [3], 97% (inactive); in assay [4], 94% (inactive); in assay [5], 97.8% (inactive); in assay [6] (setting [9]) it was 90.8%; in assay [6] (setting [10]) it was 97.8%. In assay [2], the Her2 level is 91% (inactive). Moreover, the differential viability (reversal) in assay [6] (H69AR cells + 2 uM doxorubicin) is 7% (inactive). Further, the inhibition was -6.13% (inactive) in assay [7] and 3.77% (inactive) in assay [8].

On to `CO/C([O-])=N/c1c[n+](-c2ccc(C)cc2)no1`, for which the viability in assay [1] was 100%; in assay [3], 100% (inactive); in assay [4] it was 109% (inactive); in assay [5], 90.5% (inactive); in assay [6] (setting [9]), 91.3%; in assay [6] (setting [10]), 90.5%. Further, the Her2 level in assay [2] was 92.5% (inactive). The differential viability (reversal) in assay [6] (H69AR cells + 2 uM doxorubicin) is -0.875% (inactive). The inhibition in assay [7] is -6.49% (inactive); in assay [8] it was 7.38% (inactive).

On to `CC1Cc2ccccc2N1C(=O)c1cccnc1` (stereo not given), for which the viability in assay [1] was 121%; in assay [3], 121% (inactive); in assay [4] it was 92.8% (inactive); in assay [5], 98.1% (inactive); in assay [6] (setting [9]) it was 96%; in assay [6] (setting [10]), 98.1%. The Her2 level in assay [2] is 91.5% (inactive). Further, in assay [6] (H69AR cells + 2 uM doxorubicin), the differential viability (reversal) is 2.02% (inactive). In addition, the inhibition in assay [7] was -2.21% (inactive); in assay [8], -0.16% (inactive).

As for `CC(=O)c1c(C)[nH]c(C(=O)NCc2cccs2)c1C`, the viability in assay [1] is 97%; in assay [3], 97% (inactive); in assay [4] it was 93.8% (inactive); in assay [5], 94.9% (inactive); in assay [6] (setting [9]) it was 83.7%; in assay [6] (setting [10]), 94.9%. The Her2 level in assay [2] is 90% (inactive). Further, the differential viability (reversal) in assay [6] (H69AR cells + 2 uM doxorubicin) was 11.2% (inactive). Besides, the inhibition is 0.39% (inactive) in assay [7] and -1.45% (inactive) in assay [8].

On to `Clc1ccc(-c2nnc3sc(-c4ccc(Br)o4)nn23)cc1`, for which the viability is 128% in assay [1]; 128% (inactive) in assay [3]; 86% (inactive) in assay [4]; 104% (inactive) in assay [5]; 93.5% in assay [6] (setting [9]); 104% in assay [6] (setting [10]). Moreover, in assay [2], the Her2 level was 94.5% (inactive). In assay [6] (H69AR cells + 2 uM doxorubicin), the differential viability (reversal) is 10.5% (inactive). Besides, the inhibition in assay [7] is -5.07% (inactive); in assay [8], 5.87% (inactive).

Turning to `Cn1c(=O)c(C(=S)NC(=O)C2CC2)c(N)n(Cc2ccccc2)c1=O`, the viability in assay [1] was 70.5%; in assay [3] it was 70.5% (inactive); in assay [4] it was 59.9% (inactive); in assay [5], 78.1% (inactive); in assay [6] (setting [9]), 84.7%; in assay [6] (setting [10]), 78.1%. The Her2 level in assay [2] was 74.5% (inactive). Moreover, the differential viability (reversal) in assay [6] (H69AR cells + 2 uM doxorubicin) is -6.6% (inactive). Also, the inhibition in assay [7] is -1.05% (inactive); in assay [8], -3.65% (inactive).

Turning to `Cc1[nH]c2c(C)cccc2c(=O)c1Br`, the viability in assay [1] is 104%; in assay [3], 104% (inactive); in assay [4], 114% (inactive); in assay [5], 91.9% (inactive); in assay [6] (setting [9]), 88.7%; in assay [6] (setting [10]), 91.9%. Besides, in assay [2], the Her2 level was 81% (inactive). Besides, in assay [6] (H69AR cells + 2 uM doxorubicin), the differential viability (reversal) was 3.28% (inactive). In addition, the results for the inhibition in assay [7] and in assay [8] were -6.93% (inactive) and 6.07% (inactive), respectively.

With `CC(Oc1ccccc1)C(=O)Nc1ccc(S(=O)(=O)NCC2CCCO2)cc1` (stereo not given), the viability is 89.5% in assay [1]; 89.5% (inactive) in assay [3]; 101% (inactive) in assay [4]; 98.7% (inactive) in assay [5]; 94.6% in assay [6] (setting [9]); 98.7% in assay [6] (setting [10]). In addition, the Her2 level in assay [2] was 94.5% (inactive). Besides, the differential viability (reversal) in assay [6] (H69AR cells + 2 uM doxorubicin) was 4.12% (inactive). In addition, the inhibition in assay [7] is -1.73% (inactive); in assay [8], -5.71% (inactive).

For the molecule `COc1cc(NC(=O)c2ccc(COCC(F)(F)F)o2)cc(OC)c1OC`, the viability in assay [1] is 95%; in assay [3], 95% (inactive); in assay [4], 92.8% (inactive); in assay [5], 99.6% (inactive); in assay [6] (setting [9]), 79.5%; in assay [6] (setting [10]) it was 99.6%. Besides, the Her2 level in assay [2] was 84% (inactive). Also, the differential viability (reversal) in assay [6] (H69AR cells + 2 uM doxorubicin) is 20.1% (inactive). In addition, the inhibition in assay [7] was -1.45% (inactive); in assay [8], 2.58% (inactive).

Consider `CCOc1cc2[nH]c(=S)n(CC3CCCO3)c(=O)c2cc1OCC` (stereo not given), for which the viability in assay [1] was 105%; in assay [3], 105% (inactive); in assay [4], 88.3% (inactive); in assay [5] it was 87.8% (inactive); in assay [6] (setting [9]), 80.7%; in assay [6] (setting [10]), 87.8%. Moreover, the Her2 level in assay [2] was 103% (inactive). Moreover, the differential viability (reversal) in assay [6] (H69AR cells + 2 uM doxorubicin) is 7.12% (inactive). Besides, the inhibition was -4.46% (inactive) in assay [7] and -3.77% (inactive) in assay [8].
